Assay results published in publication PMC5395284 (Journal of Experimental Pharmacology, 2017).

Experiments:
Wistar rat brain = test: Brain neurotransmitter levels; assay type: in vivo; settings: 4 weeks treatment
Summary of the method: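 Wistar rats on high-fat diet for up to 4 weeks, caged ≤6 per cage at 25°C±2°C. Groups: control, oral SSRI test compound 20 mg/kg b.w., statin test compound 40 mg/kg b.w., or both, for 4 weeks. Brain (100 mg) homogenized in 1 mL 0.1 M perchloric acid with 0.05% EDTA, centrifuged 18,000 rpm, 10 min, 4°C. Mean±SD, n=6; p<0.05 versus lipid control.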

[1] = test system: hyperlipidemic Wistar rats; test: Plasma lipid levels; assay type: in vivo, Wistar rat; settings: 4 weeks treatment; for reduction in total cholesterol level: plasma, in comparison to lipid control
[2] = assay type: in vivo, Wistar rat
[3] = assay type: in vivo, Wistar rat; remark: listed apart in the source
[4] = after 2-week dosing of FLX; cited from earlier work
[5] = STT+FLX compared to STT monotherapy
[6] = STT+FLX for 4 weeks compared to STT-alone treatment

SMILES | brain concentration of 5-hydroxytryptamine (5HT) (Wistar rat brain; mean±SD, n=6) [µg/g] | effect on brain level of HIAA (Wistar rat brain; versus control) | effect on plasma triglyceride level ([1]; versus lipid control) | reduction in total cholesterol level [1] [%] | increase in bioavailability [4] [fold] | further results
CNCCC(Oc1ccc(C(F)(F)F)cc1)c1ccccc1 (stereo not drawn) [FLX, fluoxetine] | 0.62 ± 0.15 | failed to alter | failed to produce any significant effect | 16.3 |  | brain concentration of dopamine (Wistar rat brain; mean±SD, n=6): 1.48 ± 0.14 µg/g; accumulation in the brain relative to plasma ([2]; after multiple-dose administration): multifold higher
CCC(C)(C)C(=O)O[C@H]1C[C@@H](C)C=C2C=C[C@H](C)[C@H](CC[C@@H](O)C[C@@H](O)CC(=O)O)[C@H]21 [STA, simvastatin acid] |  |  |  |  |  | reduction in bioavailability (AUC0−∞) in plasma [3, 5]: 36%
CCC(C)(C)C(=O)O[C@H]1C[C@@H](C)C=C2C=C[C@H](C)[C@H](CC[C@@H]3C[C@@H](O)CC(=O)O3)[C@H]21 [STT, simvastatin] | 0.45 ± 0.14 | unaffected | significant reduction | 41.6 |  | effect on brain level of dopamine (Wistar rat brain; versus control): unaffected; effect on plasma HDL level ([1]; versus lipid control): increase in plasma HDL level; percentage increase in AUC0−t in brain [2, 5]: 79%; increase in AUC in plasma [3, 6]: 41.6%; increase in Cmax in plasma [3, 6]: 57.9%
COc1ccc2c(c1)[C@]13CCCC[C@@H]1[C@H](C2)N(C)CC3 [dextromethorphan] |  |  |  |  | 27 | 
COc1ccc2[nH]c([S+]([O-])Cc3ncc(C)c(OC)c3C)nc2c1 (stereo not drawn) [omeprazole] |  |  |  |  | 7.1 | 
